Source: ChEMBL document CHEMBL3351336, “Synthesis and evaluation of novel triazoles and mannich bases functionalized 1,4-dihydropyridine as angiotensin converting enzyme (ACE) inhibitors” (Bioorg Med Chem, 2014)
The source made the active and inactive calls. The rule behind the calls is not given here.

Tests used:
[1] = biological target: T1, Angiotensin-converting enzyme (Oryctolagus cuniculus) (UniProt P12822); test: (§1) Inhibition of rabbit lung ACE using hippuryl-histidyl-leucine as substrate assessed as release of hippuric acid incubated for 10 mins prior to substrate addition measured after 30 mins by spectrophotometry
T1 sequence (whole entry): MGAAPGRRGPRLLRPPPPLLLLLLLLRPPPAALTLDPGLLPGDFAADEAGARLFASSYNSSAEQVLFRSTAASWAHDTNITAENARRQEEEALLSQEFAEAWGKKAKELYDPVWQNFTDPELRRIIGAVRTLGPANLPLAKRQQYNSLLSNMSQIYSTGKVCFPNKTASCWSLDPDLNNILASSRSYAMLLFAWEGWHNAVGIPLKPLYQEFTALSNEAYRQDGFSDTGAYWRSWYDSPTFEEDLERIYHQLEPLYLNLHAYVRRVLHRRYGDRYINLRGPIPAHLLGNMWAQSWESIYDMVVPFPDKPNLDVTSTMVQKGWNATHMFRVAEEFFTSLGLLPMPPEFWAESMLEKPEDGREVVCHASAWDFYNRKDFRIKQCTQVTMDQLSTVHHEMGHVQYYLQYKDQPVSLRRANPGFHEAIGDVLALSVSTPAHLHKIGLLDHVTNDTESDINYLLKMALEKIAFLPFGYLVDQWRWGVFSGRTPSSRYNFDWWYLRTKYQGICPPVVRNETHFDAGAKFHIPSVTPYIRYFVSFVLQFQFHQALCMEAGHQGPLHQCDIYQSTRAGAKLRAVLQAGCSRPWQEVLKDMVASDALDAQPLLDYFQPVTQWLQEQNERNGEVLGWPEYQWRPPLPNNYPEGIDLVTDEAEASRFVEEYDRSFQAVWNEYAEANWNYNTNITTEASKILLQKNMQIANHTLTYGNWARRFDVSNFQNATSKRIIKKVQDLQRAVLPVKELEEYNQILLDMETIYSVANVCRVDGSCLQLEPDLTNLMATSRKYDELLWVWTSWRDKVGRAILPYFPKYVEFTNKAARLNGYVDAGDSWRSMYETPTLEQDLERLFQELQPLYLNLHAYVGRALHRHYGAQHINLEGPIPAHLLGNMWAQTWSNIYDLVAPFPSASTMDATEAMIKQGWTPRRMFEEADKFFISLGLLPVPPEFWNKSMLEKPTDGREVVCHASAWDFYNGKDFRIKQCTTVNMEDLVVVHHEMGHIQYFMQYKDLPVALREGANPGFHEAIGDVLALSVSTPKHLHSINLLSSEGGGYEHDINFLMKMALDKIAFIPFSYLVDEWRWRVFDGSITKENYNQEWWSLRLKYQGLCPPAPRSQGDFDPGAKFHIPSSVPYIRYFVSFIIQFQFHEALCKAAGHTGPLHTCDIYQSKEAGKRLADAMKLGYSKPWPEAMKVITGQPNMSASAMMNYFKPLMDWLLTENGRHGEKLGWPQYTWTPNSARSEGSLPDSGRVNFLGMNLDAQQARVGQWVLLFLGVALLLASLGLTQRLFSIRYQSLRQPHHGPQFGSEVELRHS

[2] = biological target: T2, Angiotensin-converting enzyme (Oryctolagus cuniculus, UniProt P12822); test: as §1
T2 sequence (P12822 whole entry): T1 sequence (whole entry)

A549 = test: Cytotoxicity against human A549 cells after 24 hrs by MTT assay; format: cell-based; conditions: A549, 24 h
Method in brief: (§2)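 Cells kept in DMEM with 10% heat-inactivated FBS, penicillin, streptomycin and 2 mM L-glutamine at 37 °C, 5% CO2, passaged every 2–3 days. 1 × 10^4 cells/well seeded, grown 24 h, then exposed to compounds (10 µM–1000 µM) beside vehicle control for 24 h. MTT added for 4 h, formazan dissolved in DMSO, absorbance read at 540 nm; survival versus control, EC50 by probit analysis.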

HEK293 = test: Cytotoxicity against human HEK293 cells after 24 hrs by MTT assay; format: cell-based; conditions: HEK293, 24 h; method in brief: as §2

Row | Structure (SMILES) | inhibition [1] | IC50 [2] | IC50 (A549) | IC50 (HEK293)
1 | CCOC(=O)C1=C(C)NC(C)=C(C(=O)OCC)C1c1cccc(OC)c1OCc1cn(CCC(F)(F)C(F)(F)C(F)(F)C(F)(F)C(F)(F)C(F)(F)C(F)(F)C(F)(F)F)nn1 | Dose-dependent effect | 653 nM | > 1 mM | > 1 mM
2 | NCCCC[C@H](N[C@@H](CCc1ccccc1)C(=O)O)C(=O)N1CCC[C@H]1C(=O)O [LISINOPRIL ANHYDROUS] |  | 281 nM |  | 
3 | CCOC(=O)C1=C(C)NC(C)=C(C(=O)OCC)C1c1cccc(OC)c1OCc1cn(CC(=O)Nc2nc3ccc(F)cc3s2)nn1 | Dose-dependent effect | 713 nM | > 1 mM | > 1 mM
4 | CCOC(=O)C1=C(C)NC(C)=C(C(=O)OCC)C1c1cccc(OC)c1OCC#CCN1CCC(C(=O)OCC)CC1 | inactive |  |  | 
5 | CCOC(=O)C1=C(C)NC(C)=C(C(=O)OCC)C1c1cccc(OC)c1OCC#CCN1CCOCC1 | inactive |  |  | 
6 | CCOC(=O)C1=C(C)NC(C)=C(C(=O)OCC)C1c1cc(Br)cc(Br)c1OCC#CCN1CCN(c2ccc(F)cc2)CC1 | inactive |  |  | 
7 | COc1cccc2c1C(=O)c1c(O)c3c(c(O)c1C2=O)C[C@@](O)(C(=O)CO)C[C@@H]3O[C@H]1C[C@H](N)[C@H](O)[C@H](C)O1 [DOXORUBICIN] |  |  | 0.0026 mM | 0.00069 mM
8 | CCOC(=O)C1=C(C)NC(C)=C(C(=O)OCC)C1c1cccc(OC)c1OCC#CCN1CCCC1 | inactive |  |  | 
9 | CCOC(=O)C1=C(C)NC(C)=C(C(=O)OCC)C1c1cc(Br)cc(Br)c1OCc1cn(CC(=O)NCCC(=O)O)nn1 | inactive |  |  | 
10 | CCOC(=O)C1=C(C)NC(C)=C(C(=O)OCC)C1c1cc(Br)cc(Br)c1OCC#CCN1CCN(c2ccccn2)CC1 | inactive |  |  | 
11 | CCOC(=O)C1=C(C)NC(C)=C(C(=O)OCC)C1c1cc(Br)ccc1OCc1cn(CC(=O)NC2CCCCC2)nn1 | inactive |  |  | 
12 | CCOC(=O)C1=C(C)NC(C)=C(C(=O)OCC)C1c1cc(Br)cc(Br)c1OCc1cn(CC(=O)Nc2ccc(SC(F)(F)F)cc2)nn1 | inactive |  |  | 
13 | CCOC(=O)C1=C(C)NC(C)=C(C(=O)OCC)C1c1cc(Br)cc(Br)c1OCC#CCN1CCN(CCO)CC1 | Dose-dependent effect | 928 nM | > 1 mM | > 1 mM
14 | CCOC(=O)C1=C(C)NC(C)=C(C(=O)OCC)C1c1cccc(OC)c1OCc1cn(CC(=O)Nc2nnc(C(F)(F)F)s2)nn1 | Dose-dependent effect | 409 nM | > 1 mM | > 1 mM
15 | CCOC(=O)C1=C(C)NC(C)=C(C(=O)OCC)C1c1cccc(OC)c1OCC#CCN1CCN(C)CC1 | inactive |  |  | 
16 | CCOC(=O)C1=C(C)NC(C)=C(C(=O)OCC)C1c1cc(Br)ccc1OCC#CCN1CCN(c2ccccn2)CC1 | inactive |  |  | 
17 | CCOC(=O)C1=C(C)NC(C)=C(C(=O)OCC)C1c1cc(Br)ccc1OCc1cn(CC(=O)Nc2nnc(C(F)(F)F)s2)nn1 | inactive |  |  | 
18 | CCOC(=O)C1=C(C)NC(C)=C(C(=O)OCC)C1c1cc(Br)cc(Br)c1OCc1cn(CC(=O)NC2CC2)nn1 | inactive |  |  | 
19 | CCOC(=O)C1=C(C)NC(C)=C(C(=O)OCC)C1c1cccc(OC)c1OCC#CCN1CCN(c2ccccc2)CC1 | inactive |  |  | 
20 | CCOC(=O)C1=C(C)NC(C)=C(C(=O)OCC)C1c1cc(Br)cc(Br)c1OCC#CCN1CCN(C)CC1 | inactive |  |  | 
21 | CCOC(=O)C1=C(C)NC(C)=C(C(=O)OCC)C1c1cc(Br)cc(Br)c1OCc1cn(CC(=O)NCc2ccc(OC(F)(F)F)cc2)nn1 | inactive |  |  | 
22 | CCOC(=O)C1=C(C)NC(C)=C(C(=O)OCC)C1c1cc(Br)cc(Br)c1OCc1cn(CC(=O)Nc2cccc(C(=O)O)c2)nn1 | inactive |  |  | 
23 | CCOC(=O)C1=C(C)NC(C)=C(C(=O)OCC)C1c1cc(Br)ccc1OCC#CCN1CCOCC1 | inactive |  |  | 
